Bioassay records (PubChem BioAssay)
Most compounds without a hit are left out; they make up all but 4.1% or so of the library.
Mdm2-MdmX inh = human Mdm2/MdmX binding inhibition; O15151+Q00987; SaOS-2 split-luciferase Mdm2/MdmX complementation, luminescence; inhibition, % at 8 µM; 330,000 tested, 3% active;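 active = inhibition of at least 50% at 8 µM in the primary screen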
Target sequence (O15151 whole entry, looked up): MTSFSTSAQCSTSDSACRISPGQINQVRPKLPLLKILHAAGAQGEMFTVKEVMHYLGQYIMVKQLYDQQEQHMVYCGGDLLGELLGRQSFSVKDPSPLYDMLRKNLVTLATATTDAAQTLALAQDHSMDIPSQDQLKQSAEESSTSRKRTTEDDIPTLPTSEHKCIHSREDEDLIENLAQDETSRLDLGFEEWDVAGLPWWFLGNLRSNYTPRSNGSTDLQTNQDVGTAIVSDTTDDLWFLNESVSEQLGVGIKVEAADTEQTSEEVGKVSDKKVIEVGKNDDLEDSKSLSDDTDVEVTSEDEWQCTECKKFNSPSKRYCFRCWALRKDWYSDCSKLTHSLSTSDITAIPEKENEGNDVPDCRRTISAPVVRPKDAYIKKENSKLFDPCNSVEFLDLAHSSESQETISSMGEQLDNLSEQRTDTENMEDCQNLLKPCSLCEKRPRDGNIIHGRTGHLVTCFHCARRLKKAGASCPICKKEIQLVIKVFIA
Target sequence (Q00987 whole entry, looked up): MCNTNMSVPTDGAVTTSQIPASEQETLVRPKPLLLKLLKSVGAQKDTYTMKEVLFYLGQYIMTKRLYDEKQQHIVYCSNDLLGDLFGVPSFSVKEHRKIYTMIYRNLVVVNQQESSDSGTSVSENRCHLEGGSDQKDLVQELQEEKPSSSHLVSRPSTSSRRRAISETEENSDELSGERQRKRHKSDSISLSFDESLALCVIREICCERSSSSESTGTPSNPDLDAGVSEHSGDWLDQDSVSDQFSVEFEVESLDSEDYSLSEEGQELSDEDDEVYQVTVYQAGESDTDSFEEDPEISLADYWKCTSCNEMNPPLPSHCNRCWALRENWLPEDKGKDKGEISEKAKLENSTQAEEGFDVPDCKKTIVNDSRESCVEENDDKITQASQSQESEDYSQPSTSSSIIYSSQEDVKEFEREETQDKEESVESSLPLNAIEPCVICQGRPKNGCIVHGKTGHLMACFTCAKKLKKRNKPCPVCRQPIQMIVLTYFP
Apaf1 inhib = blocks human Apaf-1 apoptosome activity. O14727. reconstituted apoptosome caspase-3 activity, DEVD-Rh110 fluorescence. inhibition, % at 20 µM. 330,000 tested, 0.71% active. AID 489030; active = inhibition of at least 40% at 20 µM
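System: reconstituted apoptosome with Apaf-1, cytochrome c, caspase-9, procaspase-3, dATP; Signal: Rh110 fluorescence intensity; Schedule: 30 min compound preincubation, 50 min activation, room temperature; Reagent: cytochrome c trigger plus (Z-DEVD)2-Rh110 caspase-3 substrate.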
UBC13 polyUb = blocks human UBC13 polyubiquitin chain formation; inhibition, % at 20 µM; 330,000 tested, 0.47% active; P61088; TR-FRET; in the data active = inhibition above about 45%, passing the limit was not always enough
UPR XBP1 act = activators of adaptive arm of unfolded protein response (XBP1); 330,000 tested, 0.33% active; CHO-XBP1 luciferase reporter, IRE1-XBP1 UPR activation, luminescence; percent of tunicamycin response, DMSO as zero; activation, % at 20 µM;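 active = versus positive control, 20 µM dose yields 30% or more activation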
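Material: CHO cell line with stable XBP1 luciferase reporter; buffer or medium: F12 medium containing 10% fetal bovine serum; compound: single point, 20 µM final compound, 1% DMSO; incubation: 6 h treatment, 37 °C; measured by: glow luminescence from Steady-Glo reagent; evaluation: activation, % of tunicamycin; control set: tunicamycin high, DMSO low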
UPR CHOP act = activators of apoptotic arm of unfolded protein response (CHOP). CHO-CHOP luciferase reporter, UPR activation, luminescence; percent of tunicamycin response over DMSO baseline. activation, % at 10 µM. 330,000 tested, 0.34% active;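 active = at 10 µM dose, activation of 40% or more, normalized to positive control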
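System: CHO-CHOP luciferase reporter cell line; amount: 500 cells/well; buffer or medium: F12 medium containing 10% fetal bovine serum; incubation: 6 h compound exposure at 37 °C after overnight seeding; measured by: luciferase luminescence after 10 min with Steady-Glo reagent; evaluation: % reporter activation, DMSO baseline versus tunicamycin full activation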
UPR XBP1 confirm = adaptive UPR (XBP1) activation, confirmed. activation, % at 20 µM. CHO-XBP1 IRE1-XBP1 luciferase reporter, luminescence. shares compounds with UPR XBP1 act. 1,000 tested, 63% active. AID 485299;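 active = reporter signal at least 30% of the positive control's activation in two or more of four replicate wells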
Casp3 counter = caspase-3 inhibition (UBC13 counter-screen) | Recombinant caspase-3, Caspase-Glo 3/7 luminescence, 60 min | shares compounds with UBC13 polyUb | inhibition, % at 20 µM | AID 488856 | 1,400 tested, 4% active;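 active = mean inhibition across replicates above about 26%, limit read from the data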
UBC13 conf = confirmation of human UBC13 polyubiquitin inhibitors | shares compounds with UBC13 polyUb | UBC13 polyubiquitination, TR-FRET, biochemical | inhibition, % at 10 µM | 1,400 tested, 68% active | AID 488859; in the data active = inhibition above about 45%
Mdm2 MdmX conf = confirmation of human Mdm2/MdmX interaction inhibitors. shares compounds with Mdm2-MdmX inh. Mdm2-MdmX binding, luminescent assay. inhibition, % at 8 µM. 10,000 tested, 55% active. AID 489028; in the data active = inhibition above about 40%
Full FLuc ctr = full-length luciferase inhibition in Mdm2/MdmX counter-screen; shares compounds with Mdm2-MdmX inh; SaOS-2 full-length luciferase counterscreen, luminescence; inhibition, % at 8 µM; 6,200 tested, 77% active; AID 504607;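 active = mean inhibition at 8 µM reaching about 37%, which flags the compound as non-specific, limit read from the data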;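 note: p53-null SaOS-2 cells with luciferase driven by a doxycycline-inducible promoter; compound on cells about two nights before reading with doxycycline added after day one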
A number is an active result; 0 = inactive; - = not tested or not shown.

SMILES	Mdm2-MdmX inh	Apaf1 inhib	UBC13 polyUb	UPR XBP1 act	UPR CHOP act	UPR XBP1 confirm	others
O=C(N/N=C/c1ccccc1)c1cccc2ccccc12	0	0	0	0	0	-
Clc1ccccc1-c1ccc(/C=N/Nc2nncc(-c3ccccc3)n2)o1	0	0	0	41	0	0
CCC(=O)Nc1ccc(-c2cc(-c3ccccc3)nc(-c3ccc(NC(=O)CC)cc3)n2)cc1	84	0	0	82	0	92	Mdm2 MdmX conf=0;Full FLuc ctr=64
O=C(O)c1cc(-c2cccs2)nn1-c1cccc(Cl)c1	0	0	0	0	0	-
CCNc1nc(NCC)n2c(SC(C(=O)Nc3cc(Cl)cc(Cl)c3)c3ccccc3)nnc2n1 (stereo unspecified)	95.2	0	0	89.6	0	0	Mdm2 MdmX conf=0
Nc1nc(-c2cc(O)ccc2[N+](=O)[O-])cc(-c2ccccc2)c1[N+](=O)[O-]	65	0	0	311	0	214	Mdm2 MdmX conf=57;Full FLuc ctr=54
Cc1cc(C(=O)CSc2nc(N)cc(=O)[nH]2)ccc1F	0	0	0	0	0	-
CCc1ccc(OCCNc2cc(N3CCNC(C)C3)ccc2[N+](=O)[O-])cc1 (stereo unspecified)	95	75	68	56	0	68	Casp3 counter=0;UBC13 conf=55;Mdm2 MdmX conf=0;Full FLuc ctr=75
Cc1ccc(NC(=O)c2c(C)nc3sc(C(=O)NC4CCCC4)c(N)c3c2-c2ccco2)c(C)c1	0	0	0	63	0	105
COc1ccc(N/C=C2\CCOC2=O)cc1	0	0	0	0	0	-
CCC[C@H](CN[C@@H](CNC)[C@H](C)O)NCCc1ccc(OC)cc1	0	0	0	0	0	-
COc1ccc(C(=O)N/C(=C\c2cn(S(=O)(=O)N(C)C)c3ccccc23)C(=O)NC(C)C)cc1	0	0	0	0	0	-
O=[N+]([O-])c1ccc(-c2ccc(/C=N/Nc3nc(NCc4ccccc4)nc(N4CCOCC4)n3)o2)cc1	100	0	0	47	0	0	Mdm2 MdmX conf=90;Full FLuc ctr=54
COc1ccc(CCNC(=O)c2cc3c(=O)n4ccccc4nc3n(Cc3ccco3)c2=N)cc1OC	62.4	0	0	43.4	0	0	Mdm2 MdmX conf=40.9;Full FLuc ctr=0
CC(O)[C@H]1CN=C(N)N1CCc1cc(C(F)(F)F)cc(C(F)(F)F)c1 (stereo partly specified)	0	0	0	0	0	-
O=[N+]([O-])c1ccc(-c2nc(Nc3cccc(O)c3)c3ccccc3n2)cc1	81.6	0	0	33.6	0	0	Mdm2 MdmX conf=0
Cc1ccc(S(=O)(=O)c2cc3c(=O)n4cccc(C)c4nc3n(Cc3ccncc3)c2=N)cc1	53	0	0	49	0	0	Mdm2 MdmX conf=0
COc1cc2c(cc1NC(=S)NC(=O)/C=C/c1ccco1)oc1ccccc12	50.4	0	0	52.4	0	77.3	Mdm2 MdmX conf=0
COc1cccc(/C=N/Nc2nccnc2Cl)c1O	0	0	0	0	0	-
O=C(O)c1ccccc1-n1c(-c2ccccc2)cc2c1CCCC2=O	0	0	0	0	0	-
CCOC(=O)C1=C(C)n2c(s/c(=C/c3cccc([N+](=O)[O-])c3)c2=O)=NC1c1ccc(O)c(OC)c1 (stereo unspecified)	82	0	0	45	0	86	Mdm2 MdmX conf=77;Full FLuc ctr=0
Nc1nc(-c2ccc(Cl)cc2)nn1C(=O)c1cccs1	0	0	0	0	0	-
CC(C(=O)NC(=O)NC1CCCCC1)N1CCN(c2ccc(O)cc2)CC1 (stereo unspecified)	0	0	0	0	0	-
NC(=S)Nc1cccc2cccnc12	0	0	0	0	0	-
Cc1ccc2nsnc2c1NC(=O)c1ccc(-c2cc(Cl)ccc2Cl)o1	60	0	0	96	0	104	Mdm2 MdmX conf=0
SMILES	Mdm2-MdmX inh	Apaf1 inhib	UBC13 polyUb	UPR XBP1 act	UPR CHOP act	UPR XBP1 confirm	others
Cc1nn(CCCC(=O)NCCc2ccccc2)c(=O)c2nccn12	0	0	0	0	0	-
Cc1ccc2c(c1)C(=O)C(=O)N2Cc1ccc(Br)cc1	66	0	0	52	0	40	Mdm2 MdmX conf=63;Full FLuc ctr=74
Cc1cccc(CCNC(=O)C2CCN(S(=O)(=O)c3c(C)nn(C)c3C)CC2)c1	0	0	0	0	0	-
O=C(COc1ccccc1)NNc1nc2c(F)cc(F)cc2s1	0	0	0	0	0	-
CCCOC(=O)c1cccc(Nc2nc(-c3cccnc3)nc3ccccc23)c1	0	0	49	32	0	58	Casp3 counter=0;UBC13 conf=66
CCCCCOc1ccc(/C(C)=N/NC2=NCCN2)cc1	0	0	0	0	0	-
COc1ccc(/C=N/NC(=O)c2cc3c(OC)ccc(OC)c3[nH]2)cc1O	61	0	0	32	0	0	Mdm2 MdmX conf=47;Full FLuc ctr=90
NC(=O)C1CCN(C(=O)C2CCC(=O)N(CC3CCCCC3)C2)CC1 (stereo unspecified)	0	0	0	0	0	-
N#C/C(=C\Nc1ccc2cn[nH]c2c1)c1nc(-c2ccc(Cl)cc2)cs1	50	0	0	101	0	72	Mdm2 MdmX conf=0
Cc1ccc2cc(CN(c3ccccc3)S(=O)(=O)c3ccccc3)c(=O)[nH]c2c1	0	0	0	0	0	-
Cc1ccc(-n2nc3c(N4CCC(C(=O)NCCc5ccccc5C)CC4)nnc(C)c3c2C)cc1	98	0	0	39	0	30	Mdm2 MdmX conf=43;Full FLuc ctr=53
Brc1ccc2c(c1)C(c1ccc(N3CCOCC3)cc1)=NNC(c1cccs1)=N2	59	0	0	88	0	81	Mdm2 MdmX conf=0
COc1cc(/C=C/c2ccc3cccc(O)c3n2)ccc1O	99.7	0	0	60.3	0	36.5	Mdm2 MdmX conf=0
Cc1ccc2c(c1)c(N=NC(N)=S)c(O)n2Cc1ccccc1	0	0	79	33	0	41	Casp3 counter=0;UBC13 conf=46
CCOC(=O)c1[nH]c(C)c(C(=O)OCC(=O)Nc2sc3c(c2C#N)CCCCC3)c1C	0	0	0	63	0	0
NS(=O)(=O)c1ccc(N/N=C/c2cn(-c3ccccc3)nc2-c2cccs2)c([N+](=O)[O-])c1	96.0	0	0	56.8	0	62.0	Mdm2 MdmX conf=0
CCC(CO)NCc1ccccc1OC(C)C (stereo unspecified)	0	0	0	0	0	-
COc1ccccc1Nc1nnc(SCC(=O)NC(=O)Nc2ccc3c(c2)OCCO3)s1	67.7	0	0	52.1	0	48.8	Mdm2 MdmX conf=57.5;Full FLuc ctr=44.1
